From PubChem BioAssay
In the library only some 0.55% were active in any assay of this set; here they are far more common.
ABCB6 inh 2: inhibitors of human ABC transporter ABCB6; Q9NP58; K562-ABCB6 porphyrin accumulation, flow cytometry, 1 h; stronger effect = lower value; fluorescence ratio to DMSO, % at 10 µM; actives 0.19% (n = 360,000);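 active means fluorescence ratio to DMSO below 75%, the collection mean minus 3 SD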;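 further: signal is porphyrin accumulated inside mitochondria; lower ratio means ABCB6 inhibition with less porphyrin fluorescence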
Target sequence (Q9NP58 whole entry, looked up): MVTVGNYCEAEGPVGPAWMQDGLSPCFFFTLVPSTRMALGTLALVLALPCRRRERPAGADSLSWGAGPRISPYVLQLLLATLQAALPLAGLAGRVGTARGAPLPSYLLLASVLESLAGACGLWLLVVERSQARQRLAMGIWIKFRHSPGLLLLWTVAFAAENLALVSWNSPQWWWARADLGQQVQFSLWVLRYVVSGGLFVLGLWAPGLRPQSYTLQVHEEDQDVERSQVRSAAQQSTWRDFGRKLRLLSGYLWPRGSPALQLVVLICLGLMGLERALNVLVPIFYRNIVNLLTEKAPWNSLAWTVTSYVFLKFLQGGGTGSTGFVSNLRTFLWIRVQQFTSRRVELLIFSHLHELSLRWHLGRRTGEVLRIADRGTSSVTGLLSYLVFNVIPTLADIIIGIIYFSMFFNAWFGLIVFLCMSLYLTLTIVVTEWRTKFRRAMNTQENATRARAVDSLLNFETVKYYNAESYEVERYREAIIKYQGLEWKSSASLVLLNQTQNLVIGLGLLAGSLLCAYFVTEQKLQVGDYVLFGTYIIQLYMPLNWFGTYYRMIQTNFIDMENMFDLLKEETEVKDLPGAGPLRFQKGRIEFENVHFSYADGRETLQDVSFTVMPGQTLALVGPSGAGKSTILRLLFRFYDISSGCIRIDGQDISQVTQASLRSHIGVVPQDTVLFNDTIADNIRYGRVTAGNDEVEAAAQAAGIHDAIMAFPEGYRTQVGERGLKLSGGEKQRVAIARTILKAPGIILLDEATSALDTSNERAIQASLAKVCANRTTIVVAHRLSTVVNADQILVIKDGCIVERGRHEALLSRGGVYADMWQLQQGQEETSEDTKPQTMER
HSV augment: increases HSV replication in cells; maximum fold increase; HSV replication augmentation in cells, fold increase; actives 0.005% (n = 220,000); in the data active means maximum fold increase above about 1.5; tested in PC3 cells
p97 ATPase inh: inhibitors of human p97 ATPase. inhibition, % at 8 µM. P55072. recombinant p97 ATPase, Kinase-Glo ATP luminescence, 3 h. AID 1481. actives 0.42% (n = 220,000); in the data active means inhibition above about 15%
Rad51 HR inh: Rad51 (human) homologous recombination inhibition | inhibition, % at 10 µM | hRad51 DNA strand exchange, fluorescence dequenching | Q06609 | actives 0.085% (n = 200,000) | AID 1385;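 active means inhibition above 40% at the single screening dose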
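Material: hRad51 filaments on single-stranded DNA; Reagent: Donor/quencher-labelled 47-bp dsDNA substrate; Compound: 10 µM final, single point; Schedule: 37 °C 15-min filament assembly, 30-min compound preincubation, 15-min exchange; Technique: FRET fluorescence, excitation 485 nm, emission 520 nm; Benchmarks: control wells and blank wells on each plate.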
ABCB1 inh: blocks JC-1 efflux by human ABCB1 transporter. AID 1326. inhibition, % at 6.6 µM. actives 0.067% (n = 190,000). CCRF-Adr cells, flow cytometry; in the data active means inhibition above about 40%;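 further: higher value means more JC-1 retained so stronger ABCB1 efflux block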
ABCG2 inh: inhibitors of human ABCG2 transporter, ABCB1 counter-screen. IgMXP3 cells, JC-1 efflux, flow cytometry. inhibition, % at 6.6 µM. actives 0.1% (n = 190,000);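 active means inhibition above 80%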
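Incubation: cells with compound and JC-1, 10 min at 25 °C, rotating, no wash / Test system: IgMXP3 (ABCG2) plus far-red-tagged CCRF-Adr (ABCB1) cells / Compound dosing: one concentration, 6.6 µM final / Also added: JC-1 fluorescent substrate / Evaluation: efflux inhibition in percent versus controls / Detection: flow cytometry, 530 nm JC-1 signal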
ABCB6 inh CP1: inhibitors of human ABC transporter ABCB6; K562-ABCB6 porphyrin accumulation, flow cytometry, 1 h; stronger effect = lower value; shares compounds with ABCB6 inh 2; AID 602430; 700 tested, under 10 active; ratio response (% of DMSO), % at 10 µM;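 active means repeat-averaged ratio response below 75% of DMSO, the collection mean minus 3 SD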;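 further: median porphyrin fluorescence at 575 nm with 488 nm excitation from mitochondria; lower ratio means less porphyrin signal so ABCB6 inhibition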
A number is an active result.

COC(=O)c1cc(=O)nc(NN=Cc2ccc(OC)cc2)s1 was read as ABCB6 inh 2 inactive.
Screening Cc1ccc2[nH]c(=O)c(CN(Cc3cccs3)Cc3nnnn3Cc3ccccc3)cc2c1 returned ABCB6 inh 2 40, HSV augment inactive, p97 ATPase inh inactive, Rad51 HR inh inactive, ABCB1 inh inactive, ABCG2 inh inactive and ABCB6 inh CP1 inactive.
Screening Cc1cc(F)ccc1-c1cc(C(=O)NCc2ccco2)[nH]n1 returned ABCB6 inh 2 inactive.
For COc1ccccc1C1CCN(Cc2c(C)[nH]c3ccccc23)CC1 the results were ABCB6 inh 2 26.0, HSV augment inactive, p97 ATPase inh inactive, Rad51 HR inh inactive and ABCB6 inh CP1 inactive.
`Cc1ccc(C)c(NC(=O)C2(C)CCN2C(C)C)c1` (centres undefined) gave ABCB6 inh 2 inactive.
COCCNC(=O)C1(C)CCCN(C(=O)c2ccc(N(C)C)cc2)C1 (centres undefined) was read as ABCB6 inh 2 inactive.
For COc1ccc(OC)c(C2C(C(=O)Nc3nc4ccccc4s3)=C(C)NC3=C2C(=O)CCC3)c1 (centres undefined) the results were ABCB6 inh 2 inactive, HSV augment inactive, p97 ATPase inh inactive, Rad51 HR inh inactive, ABCB1 inh inactive and ABCG2 inh inactive.
Screening Cc1cc(C)cc(CC(=O)N2CCC2(C)C(=O)NS(=O)(=O)c2cccc(F)c2)c1 (centres undefined) returned ABCB6 inh 2 inactive and ABCB6 inh CP1 inactive.
`Cc1cc(S(=O)(=O)NC2CCCCC2)ccc1OCC(=O)NCC1CCCO1` (centres undefined) gave ABCB6 inh 2 73.0, HSV augment inactive, p97 ATPase inh inactive, Rad51 HR inh inactive, ABCB1 inh inactive, ABCG2 inh inactive and ABCB6 inh CP1 inactive.
O=C(Nc1ccc(NC(=O)C2CC2)nc1)c1cccnc1 was read as ABCB6 inh 2 68, HSV augment inactive, p97 ATPase inh inactive, Rad51 HR inh inactive, ABCB1 inh inactive, ABCG2 inh inactive and ABCB6 inh CP1 inactive.
CCN(CC)C(=O)CSc1nc(O)c(Cc2ccccc2)c(=O)n1-c1ccccc1 was read as ABCB6 inh 2 57, HSV augment inactive, p97 ATPase inh inactive, Rad51 HR inh inactive, ABCB1 inh inactive, ABCG2 inh inactive and ABCB6 inh CP1 inactive.
For Cc1ccccc1-c1cnc(C(O)c2cccc(C)c2C)[nH]1 (centres undefined) the results were ABCB6 inh 2 70 and ABCB6 inh CP1 inactive.
For Cc1ccccc1-c1n[nH]c(=S)n1/N=C/C=C/c1ccco1 the results were ABCB6 inh 2 inactive, HSV augment inactive and p97 ATPase inh inactive.
Cn1cccc1/C=C1\SC(=Nc2ccccc2)NC1=O was read as ABCB6 inh 2 inactive, HSV augment inactive, p97 ATPase inh inactive and Rad51 HR inh inactive.
O=[N+]([O-])c1ccccc1C=NNc1ccccc1 was read as ABCB6 inh 2 inactive.
For COc1cccc(NC(=O)N(Cc2ccco2)C(C)c2cccs2)c1 (centres undefined) the results were ABCB6 inh 2 73, HSV augment inactive, p97 ATPase inh inactive, Rad51 HR inh inactive, ABCB1 inh inactive, ABCG2 inh inactive and ABCB6 inh CP1 inactive.
Cc1cc(C)cc(CC(=O)N2CCC2(C)C(=O)NS(=O)(=O)c2ccccc2)c1 (centres undefined) was read as ABCB6 inh 2 inactive.
For O=C(c1ccc(F)cc1)C1CCN(C(=O)c2ccccc2F)CC1 the results were ABCB6 inh 2 inactive.
`O=C(COc1ccccc1Br)NCc1ccccn1` gave ABCB6 inh 2 inactive, HSV augment inactive, p97 ATPase inh inactive, Rad51 HR inh inactive, ABCB1 inh inactive and ABCG2 inh inactive.
`COc1ccccc1C1CCN(Cc2cccc3ccccc23)CC1` gave ABCB6 inh 2 68.0 and ABCB6 inh CP1 inactive.
For O=C(Oc1ccc2c(=O)c(Oc3ccc4ccccc4c3)coc2c1)c1cncc(Br)c1 the results were ABCB6 inh 2 73, HSV augment inactive, p97 ATPase inh inactive, Rad51 HR inh inactive, ABCB1 inh inactive, ABCG2 inh inactive and ABCB6 inh CP1 inactive.
CC1(C(=O)NS(=O)(=O)c2cccc(C#N)c2)CCN1C(=O)Cc1ccccc1Cl (centres undefined) was read as ABCB6 inh 2 inactive and ABCB6 inh CP1 inactive.
COCCNC(=O)c1cc2nc(-c3ccccc3)cc(C)n2n1 was read as ABCB6 inh 2 68, HSV augment inactive, p97 ATPase inh inactive, Rad51 HR inh inactive, ABCB1 inh inactive, ABCG2 inh inactive and ABCB6 inh CP1 inactive.
`COc1c(C)cc(C(O)c2ncc(-c3ccccc3)[nH]2)cc1C` (centres undefined) gave ABCB6 inh 2 inactive.
Screening Cc1nc2c(C(=O)N3CCN(C)CC3)cnn2c(C)c1Cc1ccc(Cl)cc1 returned ABCB6 inh 2 inactive, HSV augment inactive, p97 ATPase inh inactive, Rad51 HR inh inactive, ABCB1 inh inactive, ABCG2 inh inactive and ABCB6 inh CP1 inactive.
Screening CCCN(CCC)CCCNC(=O)c1cc2cc3ccc(Cl)cc3nc2o1 returned ABCB6 inh 2 73 and ABCB6 inh CP1 inactive.
Screening COc1ccc(N2CCN(C(=O)c3cc(-c4ccc(F)cc4)[nH]c3C)CC2)cc1 returned ABCB6 inh 2 71.0 and ABCB6 inh CP1 inactive.
`Cc1ccccc1N(Cc1ccccc1F)S(C)(=O)=O` gave ABCB6 inh 2 63, HSV augment inactive, p97 ATPase inh inactive, Rad51 HR inh inactive, ABCB1 inh inactive, ABCG2 inh inactive and ABCB6 inh CP1 inactive.
For O=C(NCc1n[nH]c(=S)n1-c1cccc(Cl)c1)c1ccc(S(=O)(=O)N2CCCC2)cc1 the results were ABCB6 inh 2 33, HSV augment inactive, p97 ATPase inh inactive, Rad51 HR inh inactive, ABCB1 inh inactive, ABCG2 inh inactive and ABCB6 inh CP1 inactive.
`CCN1/C(=C/c2ccc3cc(C)ccc3[n+]2C)Sc2ccc3sccc3c21` gave ABCB6 inh 2 inactive, p97 ATPase inh inactive, Rad51 HR inh inactive, ABCB1 inh inactive and ABCG2 inh inactive.
For COc1ccc(CC(N)c2csc(NC(=O)c3ccccc3)n2)cc1 (centres undefined) the results were ABCB6 inh 2 71 and ABCB6 inh CP1 inactive.
COc1ccc(OC)c(NC(=O)C2(C)CCN2Cc2ccsc2)c1 (centres undefined) was read as ABCB6 inh 2 inactive.
